≈ marks a conversion by molar mass, not a printed value.
Columns and labels:
Type in all cases: functional
Candida albicans = assay: Antimicrobial activity against Candida albicans by broth microdilution method
Summary of the method: (§1)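 Clinical isolates from human patients, tested by broth microdilution using the AFST-EUCAST reference procedure for fermentative yeasts. The MIC was read per that reference method.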

Candida parapsilosis = assay: Antimicrobial activity against Candida parapsilosis by broth microdilution method; conditions: Lodderomyces parapsilosis; summary of the method: as §1
Candida tropicalis = assay: Antimicrobial activity against Candida tropicalis by broth microdilution method; summary of the method: as §1
Nakaseomyces glabratus = assay: Antimicrobial activity against Candida glabrata by broth microdilution method; summary of the method: as §1
Pichia kudriavzevii = assay: Antimicrobial activity against Candida krusei by broth microdilution method; summary of the method: as §1
[1] = tested on: Meyerozyma guilliermondii; assay: Antimicrobial activity against Candida guilliermondii by broth microdilution method; summary of the method: as §1
Clavispora lusitaniae = assay: Antimicrobial activity against Candida lusitaniae by broth microdilution method; summary of the method: as §1
Kluyveromyces marxianus = assay: Antimicrobial activity against Candida kefyr by broth microdilution method; summary of the method: as §1
Diutina rugosa = assay: Antimicrobial activity against Candida rugosa by broth microdilution method; summary of the method: as §1
Debaryomyces hansenii = assay: Antimicrobial activity against Candida famata by broth microdilution method; summary of the method: as §1
Wickerhamomyces anomalus = assay: Antimicrobial activity against Candida pelliculosa by broth microdilution method; conditions: Hansenula anomala; summary of the method: as §1
Torulaspora delbrueckii = assay: Antimicrobial activity against Candida coliculosa by broth microdilution method; summary of the method: as §1
Pichia norvegensis = assay: Antimicrobial activity against Candida norvegensis by broth microdilution method; summary of the method: as §1
[Candida] intermedia = Antimicrobial activity against Candida intermedia by broth microdilution method; conditions: Sungouiella intermedia; summary of the method: as §1
[Candida] inconspicua = Antimicrobial activity against Candida inconspicua by broth microdilution method; conditions: Pichia inconspicua; summary of the method: as §1
Candida metapsilosis = assay: Antimicrobial activity against Candida metapsilosis by broth microdilution method; conditions: Lodderomyces metapsilosis; summary of the method: as §1
Candida orthopsilosis = assay: Antimicrobial activity against Candida orthopsilosis by broth microdilution method; conditions: Lodderomyces orthopsilosis; summary of the method: as §1
[2] = tested on: Kazachstania pintolopesii; assay: Antimicrobial activity against Candida pintolopesii by broth microdilution method; conditions: Arxiozyma pintolopesii; summary of the method: as §1
[Candida] zeylanoides = Antimicrobial activity against Candida zeylanoides by broth microdilution method; conditions: Dujonia zeylanoides; summary of the method: as §1
Magnusiomyces capitatus = assay: Antimicrobial activity against Dipodascus capitatus by broth microdilution method
Saccharomyces cerevisiae = assay: Antimicrobial activity against Saccharomyces cerevisiae by broth microdilution method
Yarrowia lipolytica = assay: Antimicrobial activity against Yarrowia lipolytica by broth microdilution method
Geotrichum candidum = assay: Antimicrobial activity against Galactomyces geotrichum by broth microdilution method
[3] = tested on: Cryptococcus deneoformans; assay: Antimicrobial activity against Cryptococcus neoformans var. neoformans by broth microdilution method
Summary of the method: (§2)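 Clinical isolates of nonfermentative yeasts, tested by broth microdilution following EUCAST recommendations. The only change from that method was a minor modification to improve growth.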

Trichosporon asahii = assay: Antimicrobial activity against Trichosporon asahii by broth microdilution method
Summary of the method: (§3)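 Nonfermentative yeast clinical isolates (Rhodotorula, Trichosporon) tested by broth microdilution. The EUCAST yeast recommendations were followed strictly, with one minor modification to improve growth. MIC was read as the endpoint.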

Rhodotorula mucilaginosa = assay: Antimicrobial activity against Rhodotorula mucilaginosa by broth microdilution method; summary of the method: as §3
Trichosporon inkin = assay: Antimicrobial activity against Trichosporon inkin by broth microdilution method; summary of the method: as §3
Trichosporon ovoides = assay: Antimicrobial activity against Trichosporon ovoides by broth microdilution method; summary of the method: as §3
Trichosporon dermatis = assay: Antimicrobial activity against Trichosporon dermatis by broth microdilution method; conditions: Cutaneotrichosporon dermatis; summary of the method: as §3
Trichosporon jirovecii = assay: Antimicrobial activity against Trichosporon jirovecii by broth microdilution method; conditions: Cutaneotrichosporon jirovecii; summary of the method: as §3
Naganishia albida = assay: Antimicrobial activity against Cryptococcus albidus by broth microdilution method; summary of the method: as §2
Ustilago = assay: Antimicrobial activity against Ustilago spp by broth microdilution method
Rhodotorula glutinis = assay: Antimicrobial activity against Rhodotorula glutinis by broth microdilution method; summary of the method: as §3
Papiliotrema laurentii = assay: Antimicrobial activity against Cryptococcus laurentii by broth microdilution method; summary of the method: as §2
Trichosporon domesticum = assay: Antimicrobial activity against Trichosporon mycotoxinivorans by broth microdilution method; conditions: Apiotrichum domesticum
Summary of the method: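 Spanish human clinical isolates were tested as nonfermentative yeasts by broth microdilution. The method strictly followed the EUCAST recommendations, with a minor modification to improve growth, and the read-out was the MIC.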

Trichosporon = assay: Antimicrobial activity against Trichosporon spp. by broth microdilution method; summary of the method: as §3

Nc1nc(=O)[nH]cc1F [FLUCYTOSINE]
MIC50 (Candida albicans): 0.12 µg/mL (≈ 0.93 µM) | MIC90 (Candida albicans): 0.5 µg/mL (≈ 3.87 µM) | MIC50 (Candida parapsilosis): 0.12 µg/mL (≈ 0.93 µM) | MIC90 (Candida parapsilosis): 0.25 µg/mL (≈ 1.94 µM) | MIC50 (Candida tropicalis): 0.12 µg/mL (≈ 0.93 µM) | MIC90 (Candida tropicalis): 0.25 µg/mL (≈ 1.94 µM) | MIC50 (Nakaseomyces glabratus): 0.12 µg/mL (≈ 0.93 µM) | MIC90 (Nakaseomyces glabratus): 0.25 µg/mL (≈ 1.94 µM) | MIC50 (Pichia kudriavzevii): 4 µg/mL (≈ 31 µM) | MIC90 (Pichia kudriavzevii): 8 µg/mL (≈ 62 µM) | MIC50 [1]: 0.12 µg/mL (≈ 0.93 µM) | MIC90 [1]: 0.25 µg/mL (≈ 1.94 µM) | MIC50 (Clavispora lusitaniae): 0.12 µg/mL (≈ 0.93 µM) | MIC90 (Clavispora lusitaniae): 16 µg/mL (≈ 124 µM) | MIC50 (Kluyveromyces marxianus): 0.5 µg/mL (≈ 3.87 µM) | MIC90 (Kluyveromyces marxianus): 4 µg/mL (≈ 31 µM) | MIC50 (Diutina rugosa): 0.25 µg/mL (≈ 1.94 µM) | MIC90 (Diutina rugosa): 16 µg/mL (≈ 124 µM) | MIC50 (Debaryomyces hansenii): 0.25 µg/mL (≈ 1.94 µM) | MIC90 (Debaryomyces hansenii): 16 µg/mL (≈ 124 µM) | MIC50 (Wickerhamomyces anomalus): 0.25 µg/mL (≈ 1.94 µM) | MIC90 (Wickerhamomyces anomalus): 16 µg/mL (≈ 124 µM) | MIC50 (Torulaspora delbrueckii): 0.25 µg/mL (≈ 1.94 µM) | MIC90 (Torulaspora delbrueckii): 16 µg/mL (≈ 124 µM) | MIC50 (Pichia norvegensis): 0.25 µg/mL (≈ 1.94 µM) | MIC90 (Pichia norvegensis): 16 µg/mL (≈ 124 µM) | MIC50 ([Candida] intermedia): 0.25 µg/mL (≈ 1.94 µM) | MIC90 ([Candida] intermedia): 16 µg/mL (≈ 124 µM) | MIC50 ([Candida] inconspicua): 0.25 µg/mL (≈ 1.94 µM) | MIC90 ([Candida] inconspicua): 16 µg/mL (≈ 124 µM) | MIC50 (Candida metapsilosis): 0.25 µg/mL (≈ 1.94 µM) | MIC90 (Candida metapsilosis): 16 µg/mL (≈ 124 µM) | MIC50 (Candida orthopsilosis): 0.25 µg/mL (≈ 1.94 µM) | MIC90 (Candida orthopsilosis): 16 µg/mL (≈ 124 µM) | MIC50 [2]: 0.25 µg/mL (≈ 1.94 µM) | MIC90 [2]: 16 µg/mL (≈ 124 µM) | MIC50 ([Candida] zeylanoides): 0.25 µg/mL (≈ 1.94 µM) | MIC90 ([Candida] zeylanoides): 16 µg/mL (≈ 124 µM) | MIC50 (Magnusiomyces capitatus): 0.12 µg/mL (≈ 0.93 µM) | MIC90 (Magnusiomyces capitatus): 1 µg/mL (≈ 7.75 µM) | MIC50 (Saccharomyces cerevisiae): 0.12 µg/mL (≈ 0.93 µM) | MIC90 (Saccharomyces cerevisiae): 0.5 µg/mL (≈ 3.87 µM) | MIC50 (Yarrowia lipolytica): > 64 µg/mL | MIC90 (Yarrowia lipolytica): > 64 µg/mL | MIC50 (Geotrichum candidum): 0.12 µg/mL (≈ 0.93 µM) | MIC90 (Geotrichum candidum): 0.25 µg/mL (≈ 1.94 µM) | MIC50 [3]: 16 µg/mL (≈ 124 µM) | MIC90 [3]: 32 µg/mL (≈ 248 µM) | MIC50 (Trichosporon asahii): 32 µg/mL (≈ 248 µM) | MIC90 (Trichosporon asahii): > 64 µg/mL | MIC50 (Rhodotorula mucilaginosa): 0.25 µg/mL (≈ 1.94 µM) | MIC90 (Rhodotorula mucilaginosa): 1 µg/mL (≈ 7.75 µM) | MIC50 (Trichosporon inkin): 64 µg/mL (≈ 496 µM) | MIC90 (Trichosporon inkin): > 64 µg/mL | MIC50 (Trichosporon ovoides): 16 µg/mL (≈ 124 µM) | MIC90 (Trichosporon ovoides): > 64 µg/mL | MIC50 (Trichosporon dermatis): 16 µg/mL (≈ 124 µM) | MIC90 (Trichosporon dermatis): > 64 µg/mL | MIC50 (Trichosporon jirovecii): 16 µg/mL (≈ 124 µM) | MIC90 (Trichosporon jirovecii): > 64 µg/mL | MIC50 (Naganishia albida): 16 µg/mL (≈ 124 µM) | MIC90 (Naganishia albida): > 64 µg/mL | MIC50 (Ustilago): 16 µg/mL (≈ 124 µM) | MIC90 (Ustilago): > 64 µg/mL | MIC50 (Rhodotorula glutinis): 16 µg/mL (≈ 124 µM) | MIC90 (Rhodotorula glutinis): > 64 µg/mL | MIC50 (Papiliotrema laurentii): 16 µg/mL (≈ 124 µM) | MIC90 (Papiliotrema laurentii): > 64 µg/mL | MIC50 (Trichosporon domesticum): 16 µg/mL (≈ 124 µM) | MIC90 (Trichosporon domesticum): > 64 µg/mL | MIC50 (Trichosporon): 16 µg/mL (≈ 124 µM) | MIC90 (Trichosporon): > 64 µg/mL

— ChEMBL document CHEMBL1649165, “Activity profile in vitro of micafungin against Spanish clinical isolates of common and emerging species of yeasts and molds” (2009)
